Data set [1] addresses T1, Tyrosine-protein kinase JAK3 (Homo sapiens) (UniProt P52333).
T1 sequence (whole entry): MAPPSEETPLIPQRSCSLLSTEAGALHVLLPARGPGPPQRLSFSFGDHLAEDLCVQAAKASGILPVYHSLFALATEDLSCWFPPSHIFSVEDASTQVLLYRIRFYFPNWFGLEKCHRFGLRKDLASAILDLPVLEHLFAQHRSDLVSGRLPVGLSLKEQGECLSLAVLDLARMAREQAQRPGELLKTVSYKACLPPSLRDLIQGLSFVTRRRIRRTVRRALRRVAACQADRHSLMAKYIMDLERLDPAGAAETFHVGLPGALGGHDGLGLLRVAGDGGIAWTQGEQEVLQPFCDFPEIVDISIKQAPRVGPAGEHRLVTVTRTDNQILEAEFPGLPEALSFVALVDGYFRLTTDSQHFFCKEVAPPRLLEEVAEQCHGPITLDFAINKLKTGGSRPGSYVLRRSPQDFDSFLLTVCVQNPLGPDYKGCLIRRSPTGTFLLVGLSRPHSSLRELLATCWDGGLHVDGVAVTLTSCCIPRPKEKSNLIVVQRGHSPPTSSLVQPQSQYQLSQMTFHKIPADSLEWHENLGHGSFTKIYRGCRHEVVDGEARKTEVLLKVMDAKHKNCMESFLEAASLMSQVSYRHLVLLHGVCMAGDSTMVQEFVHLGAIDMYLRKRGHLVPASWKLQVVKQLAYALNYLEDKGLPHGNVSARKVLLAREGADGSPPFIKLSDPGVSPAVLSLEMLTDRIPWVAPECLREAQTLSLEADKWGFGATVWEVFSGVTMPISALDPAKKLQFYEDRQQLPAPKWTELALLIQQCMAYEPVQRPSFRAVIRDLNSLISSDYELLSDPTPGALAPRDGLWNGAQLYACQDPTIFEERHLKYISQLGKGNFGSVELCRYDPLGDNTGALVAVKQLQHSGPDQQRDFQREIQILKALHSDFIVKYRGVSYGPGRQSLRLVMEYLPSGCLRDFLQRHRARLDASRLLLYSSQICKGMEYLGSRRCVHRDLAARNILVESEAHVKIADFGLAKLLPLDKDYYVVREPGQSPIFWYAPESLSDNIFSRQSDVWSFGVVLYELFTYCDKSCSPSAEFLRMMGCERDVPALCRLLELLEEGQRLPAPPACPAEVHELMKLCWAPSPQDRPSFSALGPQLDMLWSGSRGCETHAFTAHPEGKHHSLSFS
Nature of the data set: Inhibition of JAK3 (unknown origin) at 1 uM by proQinase-based assay relative to control.

In data set [2] the target is Tyrosine-protein kinase Blk (Homo sapiens) (UniProt P51451). Put plainly: Inhibition of BLK (unknown origin) at 1 uM by proQinase-based assay relative to control.
A short description of data set [3]: Apparent permeability across apical to basolateral side in human Caco2 cells at 5 uM after 2 hrs by transwell membrane based assay. As to conditions: Caco-2. The data set is classed as ADME, cell-based. The procedure, abridged:
(§1)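 10 mM DMSO stock diluted to 5 µM final in HBSS pH 7.4; 2 h at 37 °C, 5% CO2 on Caco-2 monolayers grown 21 days on transwell membranes.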

Data set [4] has as its target T2, Cytoplasmic tyrosine-protein kinase BMX (Homo sapiens) (UniProt P51813).
T2 sequence (whole entry): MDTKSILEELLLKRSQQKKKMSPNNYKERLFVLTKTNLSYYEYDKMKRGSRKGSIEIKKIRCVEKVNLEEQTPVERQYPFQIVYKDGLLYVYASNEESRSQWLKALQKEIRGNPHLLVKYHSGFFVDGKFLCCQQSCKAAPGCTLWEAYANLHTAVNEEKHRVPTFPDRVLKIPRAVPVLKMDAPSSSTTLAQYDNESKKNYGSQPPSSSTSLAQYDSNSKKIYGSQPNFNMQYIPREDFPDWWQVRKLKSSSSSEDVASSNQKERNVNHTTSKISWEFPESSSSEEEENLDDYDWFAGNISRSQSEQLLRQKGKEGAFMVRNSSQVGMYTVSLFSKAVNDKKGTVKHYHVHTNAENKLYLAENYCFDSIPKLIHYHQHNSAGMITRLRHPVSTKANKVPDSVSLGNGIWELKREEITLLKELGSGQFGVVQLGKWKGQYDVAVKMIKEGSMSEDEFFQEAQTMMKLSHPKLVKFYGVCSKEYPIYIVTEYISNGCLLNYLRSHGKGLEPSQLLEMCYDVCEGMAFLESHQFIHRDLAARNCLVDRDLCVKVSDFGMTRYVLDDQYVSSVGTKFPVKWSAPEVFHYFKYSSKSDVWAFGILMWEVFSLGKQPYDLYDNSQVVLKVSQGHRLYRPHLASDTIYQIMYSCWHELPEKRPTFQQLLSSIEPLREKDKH
Put plainly: Inhibition of BMX (unknown origin) at 1 uM by proQinase-based assay relative to control.

Data set [5] can be described thus: in vitro. The conditions noted are these: mouse, liver microsomes. For orientation: Liver microsomes are vesicles of endoplasmic reticulum, rich in cytochrome P450 enzymes.
A short description of data set [6]: Apparent permeability across basolateral to apical side in human Caco2 cells at 5 uM after 2 hrs by transwell membrane based assay. The conditions noted are these: Caco-2. In kind it is ADME, cell-based, Caco-2. The procedure, abridged: as §1
A general note: Caco-2 monolayers are a common model of the intestinal barrier.

Data set [7] concerns the target T3, Dual specificity mitogen-activated protein kinase kinase 7 (Mus musculus) (UniProt Q8CE90).
T3 sequence (whole entry): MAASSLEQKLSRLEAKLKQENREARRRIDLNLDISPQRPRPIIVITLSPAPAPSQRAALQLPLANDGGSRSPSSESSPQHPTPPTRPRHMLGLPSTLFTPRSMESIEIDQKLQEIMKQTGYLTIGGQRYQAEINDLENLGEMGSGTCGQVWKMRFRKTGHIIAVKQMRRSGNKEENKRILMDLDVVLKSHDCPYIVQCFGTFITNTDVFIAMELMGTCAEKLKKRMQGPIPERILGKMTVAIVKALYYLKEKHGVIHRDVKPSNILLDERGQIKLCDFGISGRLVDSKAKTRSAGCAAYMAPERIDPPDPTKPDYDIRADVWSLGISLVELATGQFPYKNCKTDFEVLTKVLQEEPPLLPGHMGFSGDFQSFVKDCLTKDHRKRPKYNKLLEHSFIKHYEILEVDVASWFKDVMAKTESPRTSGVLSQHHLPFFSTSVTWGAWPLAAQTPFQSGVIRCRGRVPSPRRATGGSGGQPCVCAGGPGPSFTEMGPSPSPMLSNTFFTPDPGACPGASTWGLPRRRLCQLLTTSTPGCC
Put plainly: Inhibition of MKK7 in mouse DRG cells assessed as reduction in cJUN phosphorylation at 1 uM after 2 hrs by Western blot analysis. The data set is classed as cell-based. The procedure, abridged:
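Dissociated DRG neurons plated on laminin for 3 h, medium replaced, compound added for a further 2 h. Neurons lysed in RIPA buffer with phosphatase inhibitors. Western blots probed for phospho-cJun, cJun, phospho-JNK and JNK.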
In general terms: In western blotting, separated proteins are transferred to a membrane and probed.

Data set [8] in a line: Stability in mouse plasma assessed as compound remaining at 5 uM after 1 hr by LC/MS analysis. The data set is classed as ADME, cell-free. As to conditions: read-out: Stability. Put shortly: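 Compound at 5 µM incubated 1 h at 37 °C in human or mouse plasma; percentage remaining quantified by LC/MS.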
For data set [9], the target named is Serine/threonine-protein kinase mTOR (Homo sapiens) (UniProt P42345). Put plainly: Inhibition of mTOR (unknown origin) at 1 uM by proQinase-based assay relative to control.

Experimental findings from ChEMBL document CHEMBL4480410, “Targeting the MKK7-JNK (Mitogen-Activated Protein Kinase Kinase 7-c-Jun N-Terminal Kinase) Pathway with Covalent Inhibitors” (J Med Chem, 2019) are described below.

Active and inactive are the calls of the source. The calls are words filed in the database; no cut-off is given here. A value given as a limit tells only on which side of the number the result lay.

Sequence of Tyrosine-protein kinase Blk (Homo sapiens) (P51451 2-505 limits assumed): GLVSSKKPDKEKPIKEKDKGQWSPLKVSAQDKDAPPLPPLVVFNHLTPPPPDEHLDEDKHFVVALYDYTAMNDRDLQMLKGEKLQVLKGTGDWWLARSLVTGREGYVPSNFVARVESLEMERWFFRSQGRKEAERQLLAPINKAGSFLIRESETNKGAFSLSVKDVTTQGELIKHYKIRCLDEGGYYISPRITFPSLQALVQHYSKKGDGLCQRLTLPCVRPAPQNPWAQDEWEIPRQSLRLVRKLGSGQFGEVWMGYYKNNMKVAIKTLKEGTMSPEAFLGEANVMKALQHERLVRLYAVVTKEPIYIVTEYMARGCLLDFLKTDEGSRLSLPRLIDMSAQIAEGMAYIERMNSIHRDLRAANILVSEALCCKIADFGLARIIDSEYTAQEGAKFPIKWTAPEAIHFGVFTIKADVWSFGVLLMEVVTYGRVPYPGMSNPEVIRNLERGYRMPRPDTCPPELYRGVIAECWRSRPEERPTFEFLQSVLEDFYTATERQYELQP

Turning to `C=CC(=O)N1CCC[C@@H](n2nc(-c3cn(-c4ccc(C(C)=O)cc4)nn3)c3c(N)ncnc32)C1`, the inhibition in data set [1], in [2], in data set [4] and in data set [9] was above 50% each time. In data set [3], the Papp A→B – broadly, how fast a substance crosses the layer from the apical side – at 2 h, 5 µM amounted to 20 ×10⁻⁶ cm/s. Also, in [5], the intrinsic metabolic clearance (microsomal CLint) (in general, a measure of how fast metabolising enzymes remove a compound, apart from limits set by blood flow) at 1 h, 3 µM came out at 124 µL/min/mg. The Papp B→A (usually the apparent permeability from the basolateral to the apical side of a cell layer) at 2 h, 5 µM in data set [6] was 13 ×10⁻⁶ cm/s. Further, the inhibition – broadly, how much of the control response was suppressed – in data set [7] is “Active”. Further, the remaining at 1 h, 5 µM in data set [8] was 70.4%.
